Measurements reported in BindingDB's records for doi:10.1016/j.bmc.2008.08.048 (National Institute of Diabetes and Digestive and Kidney …, 2008).

Biological target: Transient receptor potential cation channel subfamily V member 1 (Rattus norvegicus, UniProt O35433)
Experiment: Agonist-enhancing activity at TRPV1 receptor in E15 rat primary dorsal root ganglion cells assessed as capsaicin-induced 45Ca2+ influx by microplate liquid scintillation counter
Summary of the method: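 E15 rat DRG cultures grown 5–6 days at 35°C. Uptake with capsaicin ~0.5 µM, 10 min at 20°C, 0.5 µCi/well 45Ca2+ in Tris-HBSS pH 7.5. Compound up to 50 µM, 0.2% DMSO, from 25 mM stocks. Counts normalized to in-plate capsaicin-only wells (100%, 4 wells). Variable-slope sigmoid fit gave EC50, Hill slope and ΔEmax.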

Sequence of Transient receptor potential cation channel subfamily V member 1 (O35433 whole entry): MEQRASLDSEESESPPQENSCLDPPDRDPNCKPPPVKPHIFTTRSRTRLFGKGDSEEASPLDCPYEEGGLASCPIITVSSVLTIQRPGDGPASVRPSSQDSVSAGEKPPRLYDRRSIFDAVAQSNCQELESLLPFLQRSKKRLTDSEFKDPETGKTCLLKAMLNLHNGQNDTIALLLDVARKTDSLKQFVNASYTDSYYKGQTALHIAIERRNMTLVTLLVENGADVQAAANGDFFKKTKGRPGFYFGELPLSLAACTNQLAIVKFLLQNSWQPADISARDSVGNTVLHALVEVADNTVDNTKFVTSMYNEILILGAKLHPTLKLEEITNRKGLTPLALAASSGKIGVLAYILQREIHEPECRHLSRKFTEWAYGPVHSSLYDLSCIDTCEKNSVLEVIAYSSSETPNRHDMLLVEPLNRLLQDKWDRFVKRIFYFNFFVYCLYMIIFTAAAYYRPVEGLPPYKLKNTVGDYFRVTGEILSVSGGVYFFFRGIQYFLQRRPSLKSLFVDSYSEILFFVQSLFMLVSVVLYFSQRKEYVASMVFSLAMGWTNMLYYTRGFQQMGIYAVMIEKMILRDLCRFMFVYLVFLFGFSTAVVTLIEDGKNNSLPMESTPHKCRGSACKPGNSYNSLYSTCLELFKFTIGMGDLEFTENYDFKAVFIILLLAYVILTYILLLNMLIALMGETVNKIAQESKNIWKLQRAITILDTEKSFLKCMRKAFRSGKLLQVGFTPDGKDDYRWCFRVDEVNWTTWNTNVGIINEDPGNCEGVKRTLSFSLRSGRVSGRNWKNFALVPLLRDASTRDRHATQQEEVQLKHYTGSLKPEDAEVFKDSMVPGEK

EC50: 17 µM
SMILES: CCOC(=O)C1=C(c2cccc(Cl)c2)N=C(C)C(C(=O)OCC)C1CC (single isomer, unassigned; (+)) [3,5-diethyl-2-methyl-4-ethyl-6-(3-chlorophenyl)-1,4-(+)-dihydropyridine-3,5-dicarboxylate]
